Measured values: article PMC10055171 (bioRxiv, 2023)
Several values for one entry are separate records, joined by “and”; a condition that tells them apart may be missing. Identical values can stand only once. Where a SMILES comes first, the peptide text is derived from it. The star is where a group is joined. Cbz = O=C(OCc1ccccc1)*

Columns and labels:
[1] = test system: HeLa cells expressing myc-TDP-4FL; test: Sequential extraction and immunoblot of soluble and insoluble TDP-4FL; assay type: cell-based
[2] = test system: HeLa cells expressing TDP-4FL; test: Confocal immunofluorescence of intranuclear TDP-4FL inclusion morphology; assay type: cell-based
[3] = test system: HeLa cells expressing myc-TDP-43; test: Immunofluorescence and immunoblot of myc-TDP-43 under proteasome inhibition; assay type: cell-based
Method in brief: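 For imaging, cells were fixed in 4% paraformaldehyde, permeabilised with 0.1% Triton X-100, stained with anti-myc and DAPI, and imaged by confocal microscopy. For blots, RIPA-soluble and urea-soluble fractions were separated at 100,000 x g, and 25-40 µg protein was immunoblotted with GAPDH as loading control.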

[4] = test system: HeLa cells expressing myc-TDP-4FL; test: Anti-myc immunoprecipitation of insoluble TDP-4FL, ubiquitin immunoblot; assay type: cell-based; conditions: MG132 treatment, immunoprecipitation of insoluble fraction
Method in brief: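 Sequential extraction: RIPA, then 100,000 x g for 30 min at 4°C, then urea/thiourea/CHAPS buffer. The urea-soluble fraction was diluted in TBST containing 100 mM NEM and 5 mM EDTA and incubated overnight at 4°C with anti-c-Myc magnetic beads. Elution was in Laemmli buffer with 0.5 mM DTT, 10 min at 99°C, followed by immunoblotting with IR-dye detection.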

recombinant WT VCP [5] = target: T1, recombinant WT VCP (Mus musculus, UniProt Q01853); assay type: biochemical; conditions: for maximal increase of VCP activity / Maximum % Activity (95% CI): WT VCP; for maximal increase of VCP activity: increase over baseline; for Maximum % Activity (95% CI): 50 nM VCP, 62.5 μM ATP, Kinase-Glo; for recombinant WT VCP ATPase activity (in words): luciferase-based Kinase-Glo assay
T1 sequence (Q01853 whole entry): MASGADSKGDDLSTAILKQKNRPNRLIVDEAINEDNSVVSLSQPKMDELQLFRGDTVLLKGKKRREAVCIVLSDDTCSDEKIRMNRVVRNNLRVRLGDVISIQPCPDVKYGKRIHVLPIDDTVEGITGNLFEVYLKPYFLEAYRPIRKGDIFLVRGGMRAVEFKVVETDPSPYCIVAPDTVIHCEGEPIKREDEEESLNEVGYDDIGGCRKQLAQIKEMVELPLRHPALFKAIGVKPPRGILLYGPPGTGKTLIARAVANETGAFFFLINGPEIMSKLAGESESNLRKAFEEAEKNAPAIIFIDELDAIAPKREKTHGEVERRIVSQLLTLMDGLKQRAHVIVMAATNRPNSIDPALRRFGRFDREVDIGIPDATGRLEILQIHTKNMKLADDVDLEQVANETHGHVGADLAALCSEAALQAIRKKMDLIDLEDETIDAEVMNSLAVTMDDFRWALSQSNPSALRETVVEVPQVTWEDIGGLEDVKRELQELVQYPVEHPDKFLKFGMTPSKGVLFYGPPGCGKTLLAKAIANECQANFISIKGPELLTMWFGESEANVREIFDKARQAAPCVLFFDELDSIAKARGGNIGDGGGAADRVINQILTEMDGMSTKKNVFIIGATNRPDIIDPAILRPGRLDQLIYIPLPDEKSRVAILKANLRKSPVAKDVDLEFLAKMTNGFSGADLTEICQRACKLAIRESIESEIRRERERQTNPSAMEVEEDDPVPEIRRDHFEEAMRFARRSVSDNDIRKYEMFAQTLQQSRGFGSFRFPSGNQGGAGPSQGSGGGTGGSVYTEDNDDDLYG
Method in brief: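 Titration of activator concentrations against 50 nM His-tagged recombinant VCP, no cofactors, with 62.5 µM ATP. Buffer: 25 mM HEPES pH 7.5, 100 mM NaCl, 10 mM MgCl2, 2% DMSO. Incubated 1 h at 25°C, then 20 min with Kinase-Glo reagent at room temperature, read by luminescence. Fitted to a 3-parameter dose curve with profile-likelihood 95% CI; n=3 with 3 technical replicates.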

WT VCP + Ufd1/Nploc4 = WT VCP + Ufd1/Nploc4 (Mus musculus, UniProt Q01853); test: Kinase-Glo ATPase assay of recombinant VCP with UFD1/NPLOC4 cofactors; assay type: biochemical; conditions: for Maximum % Activity (95% CI) / EC50: WT VCP + Ufd1/Nploc4, 50 nM each, 62.5 μM ATP; for EC50: read-out: EC50 (μM) (95% CI)
Chain of WT VCP + Ufd1/Nploc4 (Q01853 whole entry): as above
Chain of WT VCP + Ufd1/Nploc4 (Q92890 whole entry partner): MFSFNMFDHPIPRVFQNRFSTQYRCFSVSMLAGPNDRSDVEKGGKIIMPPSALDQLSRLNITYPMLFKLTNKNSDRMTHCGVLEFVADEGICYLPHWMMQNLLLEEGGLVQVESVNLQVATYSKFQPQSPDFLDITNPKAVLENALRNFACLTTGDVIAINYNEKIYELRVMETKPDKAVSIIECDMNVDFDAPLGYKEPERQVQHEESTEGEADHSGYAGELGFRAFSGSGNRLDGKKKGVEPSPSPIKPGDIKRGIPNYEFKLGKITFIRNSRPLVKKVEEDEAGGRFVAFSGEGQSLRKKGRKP
Chain of WT VCP + Ufd1/Nploc4 (Q8TAT6 whole entry partner): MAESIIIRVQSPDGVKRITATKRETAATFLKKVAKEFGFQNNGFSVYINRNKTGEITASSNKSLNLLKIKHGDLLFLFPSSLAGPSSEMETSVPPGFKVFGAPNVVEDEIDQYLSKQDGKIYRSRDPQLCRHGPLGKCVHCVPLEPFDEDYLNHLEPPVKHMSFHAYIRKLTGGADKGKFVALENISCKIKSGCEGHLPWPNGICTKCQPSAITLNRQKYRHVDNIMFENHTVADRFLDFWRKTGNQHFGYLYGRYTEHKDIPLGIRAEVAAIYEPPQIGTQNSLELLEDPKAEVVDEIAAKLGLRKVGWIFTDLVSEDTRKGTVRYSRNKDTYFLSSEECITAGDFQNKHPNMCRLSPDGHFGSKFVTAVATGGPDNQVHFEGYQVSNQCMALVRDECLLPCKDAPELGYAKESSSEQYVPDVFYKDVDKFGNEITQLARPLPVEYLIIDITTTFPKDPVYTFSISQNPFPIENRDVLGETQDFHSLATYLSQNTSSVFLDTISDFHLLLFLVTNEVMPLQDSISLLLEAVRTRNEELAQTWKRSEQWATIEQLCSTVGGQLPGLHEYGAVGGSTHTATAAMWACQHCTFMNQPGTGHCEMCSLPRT
Method in brief: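 50 nM His-tagged recombinant VCP was mixed with 50 nM co-purified UFD1/NPLOC4 complex (1:1 molar) in 25 mM HEPES pH 7.5, 100 mM NaCl, 10 mM MgCl2, 2% DMSO. Added 62.5 µM ATP and a range of activator concentrations, then incubated 1 h at 25°C. ATP remaining was read by Kinase-Glo luminescence after 20 min at room temperature. 3-parameter dose-curve fit with profile-likelihood 95% CI; n=3, 3 technical replicates.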

recombinant WT VCP [6] = target: T1, recombinant WT VCP; test: MESG-PNP; assay type: biochemical; conditions: for increase in kcat: 25 μM activator compared with DMSO; for kcat (nmol Pi / nmol VCP / s) (95% CI): WT VCP with 25 μM compound
Method in brief: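 EnzCheck (MESG-PNP) phosphate-release assay: 50 nM recombinant VCP in ATPase buffer with 2% DMSO, 25 µM compound or DMSO, and various ATP concentrations. Absorbance at 360 nm followed for >15 min at 25°C. Phosphate was quantified from an on-plate standard curve. Initial velocities came from linear fits and were fitted to Michaelis-Menten with asymmetric profile-likelihood 95% CI.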

[7] = target: N-ethylmaleimide-sensitive factor (NSF) (Homo sapiens, UniProt P46459); test: ATPase activity of recombinant NSF; assay type: biochemical; conditions: 25 μM activator, 50 nM NSF, 62.5 μM ATP
Chain of N-ethylmaleimide-sensitive factor (NSF) (P46459 whole entry): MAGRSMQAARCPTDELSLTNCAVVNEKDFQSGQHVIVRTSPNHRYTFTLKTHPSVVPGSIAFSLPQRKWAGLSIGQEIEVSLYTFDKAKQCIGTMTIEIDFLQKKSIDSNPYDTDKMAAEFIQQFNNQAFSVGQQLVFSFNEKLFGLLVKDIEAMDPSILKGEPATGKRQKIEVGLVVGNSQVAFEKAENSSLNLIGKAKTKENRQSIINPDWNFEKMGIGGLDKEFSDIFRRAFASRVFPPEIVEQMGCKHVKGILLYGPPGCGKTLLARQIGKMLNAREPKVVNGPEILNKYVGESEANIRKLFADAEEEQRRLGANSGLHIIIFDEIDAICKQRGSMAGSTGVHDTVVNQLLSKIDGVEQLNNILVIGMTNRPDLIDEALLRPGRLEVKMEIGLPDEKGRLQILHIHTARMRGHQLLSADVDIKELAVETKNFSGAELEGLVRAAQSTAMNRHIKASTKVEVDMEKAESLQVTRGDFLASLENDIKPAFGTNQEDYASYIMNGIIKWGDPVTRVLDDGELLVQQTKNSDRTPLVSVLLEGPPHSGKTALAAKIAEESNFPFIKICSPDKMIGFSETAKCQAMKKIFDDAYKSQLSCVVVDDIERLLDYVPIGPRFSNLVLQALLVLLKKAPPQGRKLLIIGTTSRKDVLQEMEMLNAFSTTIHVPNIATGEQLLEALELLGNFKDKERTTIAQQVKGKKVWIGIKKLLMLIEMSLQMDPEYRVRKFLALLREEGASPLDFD

VCP (E578Q) = VCP (E578Q) (Mus musculus, UniProt Q01853, E578Q); test: ATPase activity of VCP with D2 Walker B mutation; assay type: biochemical; conditions: 25 μM activator vs DMSO
Chain of VCP (E578Q) (Q01853 whole entry E578Q, the tested form may be a part): as the sequence (Q01853 whole entry) above, with E578Q counted along it

ND1L (aa1–481) VCP = ND1L (aa1–481) VCP (Homo sapiens, UniProt P55072); test: ATPase activity of truncated ND1L VCP; assay type: biochemical; conditions: 25 μM compound vs DMSO
Chain of ND1L (aa1–481) VCP (P55072 1-481): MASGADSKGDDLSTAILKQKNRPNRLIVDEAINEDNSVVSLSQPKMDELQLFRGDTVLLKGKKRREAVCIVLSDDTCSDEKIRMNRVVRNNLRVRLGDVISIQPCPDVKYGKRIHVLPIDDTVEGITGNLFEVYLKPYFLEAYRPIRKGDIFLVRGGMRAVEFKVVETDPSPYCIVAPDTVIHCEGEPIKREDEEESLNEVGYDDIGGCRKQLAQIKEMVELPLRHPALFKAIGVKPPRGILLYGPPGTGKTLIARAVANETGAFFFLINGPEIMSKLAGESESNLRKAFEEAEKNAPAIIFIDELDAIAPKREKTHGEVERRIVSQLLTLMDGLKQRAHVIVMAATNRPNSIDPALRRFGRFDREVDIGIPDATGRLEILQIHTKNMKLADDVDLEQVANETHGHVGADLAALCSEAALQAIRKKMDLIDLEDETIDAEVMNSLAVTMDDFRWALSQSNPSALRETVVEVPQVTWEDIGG

LD2 (aa442–806) VCP = LD2 (aa442–806) VCP (Homo sapiens, UniProt P55072); test: ATPase activity of truncated LD2 VCP; assay type: biochemical; conditions: 25 μM compound vs DMSO
Chain of LD2 (aa442–806) VCP (P55072 442-806): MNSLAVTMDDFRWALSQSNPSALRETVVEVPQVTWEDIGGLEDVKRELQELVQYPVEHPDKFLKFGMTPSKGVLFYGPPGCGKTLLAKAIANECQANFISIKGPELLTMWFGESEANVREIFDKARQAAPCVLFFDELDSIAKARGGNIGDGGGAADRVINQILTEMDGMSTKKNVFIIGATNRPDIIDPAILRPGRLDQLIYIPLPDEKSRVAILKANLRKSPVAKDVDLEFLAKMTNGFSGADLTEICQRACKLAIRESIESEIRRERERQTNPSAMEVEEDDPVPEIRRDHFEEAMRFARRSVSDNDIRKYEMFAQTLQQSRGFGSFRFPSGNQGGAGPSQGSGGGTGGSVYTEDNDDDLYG

luciferase = test: Luciferase counter-screen: Kinase-Glo without recombinant VCP; assay type: biochemical; conditions: 62.5 μM ATP, increasing compound, no VCP
[8] = test system: WT HeLa cells expressing GFP-TDP-4FL; test: Flow cytometry of GFP-TDP-4FL clearance, wild-type HeLa; assay type: cell-based
[9] = test system: CRISPR-Cas9 knock-in HeLa cells harboring A232E VCP expressing GFP-TDP-4FL; test: Flow cytometry of GFP-TDP-4FL clearance, A232E knock-in HeLa; assay type: cell-based
[10] = test system: CRISPR-Cas9 knock-in HeLa cells harboring R155H VCP expressing GFP-TDP-4FL; test: Flow cytometry of GFP-TDP-4FL clearance, R155H knock-in HeLa; assay type: cell-based
drosophila model of MSP = conditions: cited from earlier work
[11] = test system: R155H/R155H mouse model of MSP; conditions: cited from earlier work
[12] = CB5083 + CHX 6 hours after 3 hours MG132
[13] = 5μM UP109 + CHX 4 hours after MG132, vs CHX only

Compound	maximal increase of VCP activity (recombinant WT VCP [5])	Maximum % Activity (95% CI) (recombinant WT VCP [5])	Maximum % Activity (95% CI) (WT VCP + Ufd1/Nploc4)	EC50 (WT VCP + Ufd1/Nploc4)	increase in kcat (recombinant WT VCP [6])	ATPase activity of ND1L construct (ND1L (aa1–481) VCP)	luciferase activity inhibition (luciferase)	recombinant WT VCP ATPase activity (in words) (recombinant WT VCP [5])	kcat (nmol Pi / nmol VCP / s) (95% CI) (recombinant WT VCP [6])	NSF ATPase activity compared to DMSO [7]	ATPase activity of VCP E578Q (inactive D2, active D1) (VCP (E578Q))	ATPase activity of LD2 construct (LD2 (aa442–806) VCP)	further results
CC(C)C[C@@H](C=O)NC(=O)[C@H](CC(C)C)NC(=O)[C@H](CC(C)C)NC(=O)OCc1ccccc1 [MG132] (Cbz-Leu-Leu-Leu-aldehyde)	–	–	–	–	–	–	–	–	–	–	–	–	insoluble TDP-4FL ([1]; 4μM MG132 for 0, 3, or 6 hours): increase in insoluble TDP-4FL; soluble TDP-4FL ([1]; 4μM MG132 for 0, 3, or 6 hours): decrease in soluble TDP-4FL; TDP-4FL inclusion morphology ([2]; 4μM MG132, 3 or 6 hours): coalesced into larger, irregularly shaped aggregates; TDP-43 nuclear morphology ([3]; 4μM MG132): formation of coarse nuclear punctae; insoluble TDP-43 protein ([3]; 4μM MG132 for 0, 3, or 6 hours): increase in insoluble TDP-43 protein; soluble TDP-43 protein ([3]; 4μM MG132 for 0, 3, or 6 hours): reduction in soluble TDP-43 protein; ubiquitination of insoluble myc-TDP-4FL [4]: ubiquitination of TDP-4FL protein
Cc1cc2c(C(N)=O)cccc2n1-c1nc2c(c(NCc3ccccc3)n1)COCC2 [CB5083]	–	–	–	–	–	–	–	–	–	–	–	–	integrated fluorescence intensity (GFP-TDP-4FL) ([8]; WT cells, CB5083 + CHX 6 hours after 3 hours MG132): significantly higher than CHX only treatment; integrated fluorescence intensity (GFP-TDP-4FL) [9, 12]: greater integrated fluorescence intensity compared to CHX only treatment; integrated fluorescence intensity (GFP-TDP-4FL) [10, 12]: greater integrated fluorescence intensity compared to CHX only treatment; insoluble TDP-4FL protein [1, 12]: residual amounts of insoluble TDP-4FL protein; soluble TDP-4FL protein [1, 12]: significant decrease in soluble TDP-4FL protein; TDP-4FL aggregate morphology [2, 12]: residual irregularly shaped intranuclear TDP-4FL aggregates; altered mitochondrial morphology caused by VCP variants (drosophila model of MSP): reversed; markers of muscle pathology [11]: improved markers of muscle pathology
O=C(CSc1nc2ccccc2c(=O)n1NC(=O)c1ccccc1)c1ccc(Cl)cc1 [UP12]	39%	139.0 (131.9, 149.0) %	124.6 (119.8, 130.2) %	0.648 µM	about 25%	only compound to increase ATPase activity	did not inhibit luciferase activity	significantly increased recombinant WT VCP ATPase activity	0.309 nmol Pi / nmol VCP / s and 0.309 (0.269, 0.356) nmol Pi / nmol VCP / s	No compound significantly increased ATPase activity	seemed to increase ATPase activity, though not significantly	significantly increased ATPase activity	–

The next lines start with results.

maximal increase of VCP activity (recombinant WT VCP [5])	Maximum % Activity (95% CI) (recombinant WT VCP [5])	Maximum % Activity (95% CI) (WT VCP + Ufd1/Nploc4)	EC50 (WT VCP + Ufd1/Nploc4)	increase in kcat (recombinant WT VCP [6])	ATPase activity of ND1L construct (ND1L (aa1–481) VCP)	luciferase activity inhibition (luciferase)	Compound	recombinant WT VCP ATPase activity (in words) (recombinant WT VCP [5])	kcat (nmol Pi / nmol VCP / s) (95% CI) (recombinant WT VCP [6])	NSF ATPase activity compared to DMSO [7]	ATPase activity of VCP E578Q (inactive D2, active D1) (VCP (E578Q))	ATPase activity of LD2 construct (LD2 (aa442–806) VCP)	further results
104%	204.0 (189.2, 223.3) %	151.8 (144.7, 160.7) %	8.9 µM	more than 50%	did not inhibit the ATPase activity	did not inhibit luciferase activity	O=C(OCCN(C1=NS(=O)(=O)c2ccccc21)c1ccc(Cl)cc1)c1ccco1 [UP163]	significantly increased recombinant WT VCP ATPase activity	0.366 nmol Pi / nmol VCP / s and 0.366 (0.335, 0.401) nmol Pi / nmol VCP / s	No compound significantly increased ATPase activity	significantly decreased ATPase activity	significantly increased ATPase activity	change in EC50 with UN compared to without UN (WT VCP + Ufd1/Nploc4; recombinant UN 1:1 molar ratio with VCP): no change in EC50
97%	197.4 (189.8, 206.1) %	175.3 (164.6, 188.0) %	13.4 µM	100%	did not inhibit the ATPase activity	did not inhibit luciferase activity	COCCNC(=O)NC(=O)COC(=O)c1cc([N+](=O)[O-])ccc1Sc1nc(C)cs1 [UP109]	significantly increased recombinant WT VCP ATPase activity	0.489 nmol Pi / nmol VCP / s and 0.489 (0.459, 0.520) nmol Pi / nmol VCP / s	No compound significantly increased ATPase activity	decreased ATPase activity, though less than UP158 and UP163 and not significantly	significantly increased ATPase activity	integrated fluorescence intensity (GFP-TDP-4FL) ([8]; 5μM UP109 + CHX 4 hours after 17 hours MG132, vs CHX only): significantly decreased; integrated fluorescence intensity (GFP-TDP-4FL) ([8]; 20μM UP109 + CHX 4 hours after 17 hours MG132): further reduced; integrated fluorescence intensity (GFP-TDP-4FL) ([9]; 5μM UP109 + CHX vs CHX only): significantly decreased integrated fluorescence intensity; integrated fluorescence intensity (GFP-TDP-4FL) ([10]; 5μM UP109 + CHX vs CHX only): significantly decreased integrated fluorescence intensity; insoluble TDP-4FL levels [1, 13]: significant decrease in insoluble TDP-4FL levels; soluble TDP-4FL levels [1, 13]: increase in soluble TDP-4FL levels; TDP-4FL aggregate morphology ([2]; 5μM UP109 + CHX 4 hours after MG132): appeared to be smaller and in some cases revert to small anisosomes
50%	150.3 (146.6, 154.3) %	152.1 (143.2, 164.4) %	14.3 µM	more than 50%	did not inhibit the ATPase activity	did not inhibit luciferase activity	Clc1ccc2[nH]c3c(N4CCC5(CC4)OCCO5)ncnc3c2c1 [UP158]	significantly increased recombinant WT VCP ATPase activity	0.356 nmol Pi / nmol VCP / s and 0.356 (0.320, 0.396) nmol Pi / nmol VCP / s	No compound significantly increased ATPase activity	significantly decreased ATPase activity	significantly increased ATPase activity	–
